Assay type in all cases: functional
Experiment [1] concerns Rattus norvegicus. The experiment can be described thus: Antiallergic activity by rat passive cutaneous anaphylaxis (PCA) assay when administered iv.;value ranges between (0.06-0.4). The essentials:
(§1)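 Male rats sensitized by id injection of diluted rat anti-ovalbumin reaginic serum (0.1 mL each side of shaved back). 24 h later, compound in saline was mixed with 5 mg ovalbumin in 0.5 mL 2% Evans Blue and given iv at 1 mL/kg. Blued-spot diameters were read 30 min later. Six rats per group; ED50 is 50% area reduction versus control, with 95% confidence limits.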

In experiment [2] the test system is Rattus norvegicus. Put plainly: Antiallergic activity by rat passive cutaneous anaphylaxis (PCA) assay when administered per orally.;value ranges between (1.0-4.1.). The conditions noted are these: po. The essentials: (§2)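 Rats were passively sensitized intradermally with diluted reaginic anti-ovalbumin serum 24 h before challenge. Compound was suspended in 1% acacia and dosed by oral feeding needle at 1 mL/kg. After 20-30 min, rats were challenged with 0.02 mg ovalbumin in 0.5 mL 2% Evans Blue. Blued areas were measured 30 min after challenge. Six rats per dose; ED50 is 50% area reduction from control, with 95% confidence limits.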

In experiment [3] the test system is Rattus norvegicus. Put plainly: Antiallergic activity by rat passive cutaneous anaphylaxis (PCA) assay when administered per orally;value ranges between (1.4-4.6.). The conditions noted are these: po. The essentials: as §2
In experiment [4] the test system is Rattus norvegicus. The experiment can be described thus: Antiallergic activity by rat passive cutaneous anaphylaxis (PCA) assay when administered per orally;value ranges between (2.0-5.0.). The conditions noted are these: po. The procedure, abridged:
as §2

Experiment [5] deals with Rattus norvegicus. Put plainly: Antiallergic activity by rat passive cutaneous anaphylaxis (PCA) assay when administered per orally.;value ranges between (1.3-3.2). The conditions noted are these: po. The essentials: as §2
Experiment [6] deals with Rattus norvegicus. The experiment can be described thus: antiallergic activity by rat passive cutaneous anaphylaxis (PCA) assay when administered iv. The procedure, abridged: as §1
Experiment [7] relates to Rattus norvegicus. The experiment can be described thus: Antiallergic activity by rat passive cutaneous anaphylaxis (PCA) assay when administered perorally. The conditions noted are these: po. The procedure, abridged: as §2
For experiment [8], the system named is Rattus norvegicus. Put plainly: Antiallergic activity by rat passive cutaneous anaphylaxis (PCA) assay when administered per orally;value ranges between (0.64-6.67). The conditions noted are these: po. The procedure, abridged:
as §2

Experiment [9] deals with Rattus norvegicus. The experiment can be described thus: Antiallergic activity by rat passive cutaneous anaphylaxis (PCA) assay when administered iv.;value ranges between (0.2-1.8.). The essentials: as §1
The subject of experiment [10] is Rattus norvegicus. The experiment can be described thus: Antiallergic activity by rat passive cutaneous anaphylaxis (PCA) assay when administered perorally; value ranges between (2.9-15.4). The conditions noted are these: po. The essentials: as §2
Experiment [11] concerns Rattus norvegicus. The experiment can be described thus: Antiallergic activity by rat passive cutaneous anaphylaxis (PCA) assay when administered per orally;value ranges between (1.5-9.0). The conditions noted are these: po. The procedure, abridged: as §2
In experiment [12] the test system is Rattus norvegicus. The experiment can be described thus: Antiallergic activity by rat passive cutaneous anaphylaxis (PCA) assay when administered per orally;value ranges between (0.11-0.75.). The conditions noted are these: po. The essentials: as §2
Experiment [13] concerns Rattus norvegicus. The experiment can be described thus: Antiallergic activity by rat passive cutaneous anaphylaxis (PCA) assay when administered perorally; value ranges between (1.3-3.3). The conditions noted are these: po. The essentials: as §2
Experiment [14] concerns Rattus norvegicus. The experiment can be described thus: Antiallergic activity by rat passive cutaneous anaphylaxis (PCA) assay when administered iv;value ranges between 0.02-0.07. The procedure, abridged: as §1
For experiment [15], the system named is Rattus norvegicus. The experiment can be described thus: Antiallergic activity by rat passive cutaneous anaphylaxis (PCA) assay when administered per orally;value ranges between (0.32-1.04). The conditions noted are these: po. The essentials:
as §2

The subject of experiment [16] is Rattus norvegicus. Put plainly: Antiallergic activity by rat passive cutaneous anaphylaxis (PCA) assay when administered iv.;value ranges between (0.04-0.3). The essentials:
as §1

Experiment [17] deals with Rattus norvegicus. Put plainly: Antiallergic activity by rat passive cutaneous anaphylaxis (PCA) assay when administered perorally; value ranges between (0.4-2.3.). The conditions noted are these: po. The essentials: as §2

`COc1cccc(-c2csc(NC(=O)C(=O)O)n2)c1`: the results for the median effective dose (ED50) with Rattus norvegicus [1] and in the experiment on Rattus norvegicus [2] were 0.16 mg/kg and 2.1 mg/kg, respectively.

For `NCCO.O=C(O)C(=O)Nc1nc(-c2ccc([N+](=O)[O-])cc2)cs1`, it took a dose of 2.5 mg/kg to reach the 50% effect level in the experiment with Rattus norvegicus [3] (ED50).

`CCOC(=O)C(=O)Nc1nc(-c2ccc(N3CCCCC3)cc2)cs1`: the ED50 in the experiment on Rattus norvegicus [4] was 3.2 mg/kg.

In the case of `CCOC(=O)C(=O)Nc1nc(-c2ccc(OCC)cc2)cs1`, the 50% effect level with Rattus norvegicus [5] (ED50) was put at a dose of 2.1 mg/kg.

Regarding `O=C(O)C(=O)Nc1nc(-c2ccccc2)cs1`, the 50% effective dose (ED50) with Rattus norvegicus [6] is above 3 mg/kg; in the experiment with Rattus norvegicus [7], around 1 mg/kg.

Take `COc1cc(-c2csc(NC(=O)C(=O)O)n2)ccc1O.NCCO`: the ED50 is below 0.1 mg/kg with Rattus norvegicus [6] and 2.1 mg/kg in the experiment with Rattus norvegicus [8].

Turning to `NCCO.O=C(O)C(=O)Nc1nc(-c2ccccc2O)cs1`, the values for the ED50 with Rattus norvegicus [9] and in the experiment on Rattus norvegicus [10] were 0.62 mg/kg and 6.7 mg/kg, respectively.

`CCOC(=O)C(=O)Nc1nc(-c2ccc(O)cc2C)cs1`: the 50% effect level with Rattus norvegicus [11] (ED50) was put at a dose of 3.7 mg/kg.

In turn, `CCOC(=O)C(=O)Nc1nc(-c2ccc(NC(C)=O)cc2)cs1` showed an ED50 in the experiment with Rattus norvegicus [12] of 0.29 mg/kg.

In turn, `Cc1sc(NC(=O)C(=O)O)nc1-c1ccccc1.NCCO` had a median effective dose (ED50) in the experiment on Rattus norvegicus [13] of 2.5 mg/kg.

Consider `NCCO.O=C(O)C(=O)Nc1nc(-c2ccc3c(c2)OCCO3)cs1`, for which the median effective dose (ED50) with Rattus norvegicus [14] came out at 0.039 mg/kg; in the experiment with Rattus norvegicus [15], 0.6 mg/kg.

For the compound `NCCO.O=C(O)C(=O)Nc1nc(-c2ccc(F)cc2)cs1`, the median effective dose (ED50) is 0.11 mg/kg with Rattus norvegicus [16] and 0.9 mg/kg with Rattus norvegicus [17].

Source of the values: ChEMBL document CHEMBL1122270, “N-(4-substituted-thiazolyl)oxamic acid derivatives, a new series of potent, orally active antiallergy agents” (1983).
